Each compound was assayed on Mus musculus (assay: Increase in catalase activity per milligram of tissue in mouse Ehrlich ascites carcinoma cells implanted in Swiss albino mouse treated after 7 days post-tumor implantation at 1.25 mM/kg, sc for 5 days). Conditions: not given; call rule not given here.
Type: functional
Outline: (§1)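 Livers from tumour-bearing mice were excised and rinsed in ice-cold saline, then in cold 0.15 mol/L Tris–HCl pH 7.4. They were blotted dry, weighed and homogenised at 10% w/v. Lipid peroxidation was expressed as nmol MDA/g tissue, catalase as kU/mg tissue and SOD as U/g tissue.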
CSCN1C(=O)CCC(N2C(=O)c3ccccc3C2=O)C1=O (configuration not stated) was tested, and the Activity was 6.7 kU. CN1CCN(NC(=S)SCN2C(=O)CCC(N3C(=O)c4ccccc4C3=O)C2=O)CC1 (configuration not stated) was tested, and the Activity was 8.2 kU. O=C1CCC(N2C(=O)c3ccccc3C2=O)C(=O)N1CSC(=S)NC1CCCCC1 (configuration not stated) showed an Activity of 6.4 kU. With O=C1CCC(N2C(=O)c3ccccc3C2=O)C(=O)N1CSC(=S)NCCN1CCCCC1 (configuration not stated) the Activity was 7.2 kU.

These compounds were tested on Ehrlich (assay: Induction of apoptosis in mouse Ehrlich ascites carcinoma cells implanted in Swiss albino mouse assessed as increase in Fas-L expression treated after 7 days post-tumor implantation at 1.25 mM/kg, sc for 5 days by immunohistochemical analysis). Conditions: not given.
Type: functional
Outline: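 Solid tumours from EAC-bearing female Swiss albino mice; formalin-fixed, paraffin-embedded 5 µm sections. Microwave antigen retrieval (20 min, 10 mmol citrate, pH 6.0) after peroxidase block; primary antibody overnight at room temperature, labelled streptavidin–biotin HRP detection, DAB chromogen, Mayer's hematoxylin counterstain. Immunoreactivity scored blind by light microscopy as intensity, % positive cells and H score.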
In the case of CSCN1C(=O)CCC(N2C(=O)c3ccccc3C2=O)C1=O (configuration not stated), the Activity was 45%. For CN1CCN(NC(=S)SCN2C(=O)CCC(N3C(=O)c4ccccc4C3=O)C2=O)CC1 (configuration not stated), the Activity was 60%. With O=C1CCC(N2C(=O)c3ccccc3C2=O)C(=O)N1CSC(=S)NC1CCCCC1 (configuration not stated) the Activity was 44%. With O=C1CCC(N2C(=O)c3ccccc3C2=O)C(=O)N1CSC(=S)NCCN1CCCCC1 (configuration not stated) the Activity was 55%.

What follows are compounds tested on Ehrlich (assay: Cytotoxicity against mouse Ehrlich ascites carcinoma cells assessed as viable cells at 30 uL after 24 hrs by trypan blue exclusion assay). Conditions: not given.
Type: functional
Outline: (§2)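 EAC cells maintained by i.p. passage in female Swiss albino mice. Cells aspirated from peritoneum, washed in HBSS and centrifuged at 1500 rpm for 15 min; 0.2 mL of diluted suspension plated. Compounds from 10 mmol stock in DMSO/H₂O (0.7:0.3) were added in triplicate and incubated 24 h at 37 °C, 5% CO₂. Viability by trypan blue exclusion; cytotoxicity calculated against control EAC cells.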
For CSCN1C(=O)CCC(N2C(=O)c3ccccc3C2=O)C1=O (configuration not stated), the Activity was 82.8%. Work on CN1CCN(NC(=S)SCN2C(=O)CCC(N3C(=O)c4ccccc4C3=O)C2=O)CC1 (configuration not stated) yielded an Activity of 100%. Compound O=C1CCC(N2C(=O)c3ccccc3C2=O)C(=O)N1CSC(=S)NC1CCCCC1 (configuration not stated) has an Activity of 95.2%. With O=C1CCC(N2C(=O)c3ccccc3C2=O)C(=O)N1CSC(=S)NCCN1CCCCC1 (configuration not stated) the Activity was 100%.

The compounds below were run on Mus musculus (assay: Decrease in lipid peroxidation in mouse Ehrlich ascites carcinoma cells implanted in Swiss albino mouse assessed as malondialdehyde per gram of tissue treated after 7 days post-tumor implantation at 1.25 mM/kg, sc for 5 days). Conditions: not given.
Type: functional
Outline: as §1
For CSCN1C(=O)CCC(N2C(=O)c3ccccc3C2=O)C1=O (configuration not stated), the Activity was 289.6 nmol. In the case of CN1CCN(NC(=S)SCN2C(=O)CCC(N3C(=O)c4ccccc4C3=O)C2=O)CC1 (configuration not stated), the Activity was 248.4 nmol. Compound O=C1CCC(N2C(=O)c3ccccc3C2=O)C(=O)N1CSC(=S)NC1CCCCC1 (configuration not stated) has an Activity of 257.8 nmol. O=C1CCC(N2C(=O)c3ccccc3C2=O)C(=O)N1CSC(=S)NCCN1CCCCC1 (configuration not stated) showed an Activity of 247.6 nmol.

The compounds below were run on Mus musculus (assay: Toxicity in Swiss albino mouse bearing mouse Ehrlich ascites carcinoma cells assessed as focal degeneration of hepatocytes treated after 7 days post-tumor implantation at 1.25 mM/kg, sc for 5 days by histopathological analysis). Conditions: in vivo.
Type: organism-based
Outline: (§3)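 Liver specimens from the treated tumour-bearing mice were paraffin-embedded and cut as 5 µm sections. Sections were H&E-stained and graded for severity of hepatocyte degeneration and necrosis, with 0 meaning no degeneration or necrosis.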
With CN1CCN(NC(=S)SCN2C(=O)CCC(N3C(=O)c4ccccc4C3=O)C2=O)CC1 (configuration not stated) the Activity was “Active”. O=C1CCC(N2C(=O)c3ccccc3C2=O)C(=O)N1CSC(=S)NC1CCCCC1 (configuration not stated) was tested, and the Activity was “Active”.

These compounds were tested on Ehrlich (assay: Cytotoxicity against mouse Ehrlich ascites carcinoma cells assessed as viable cells at 20 uL after 24 hrs by trypan blue exclusion assay). Conditions: not given.
Type: functional
Outline: as §2
In the case of CSCN1C(=O)CCC(N2C(=O)c3ccccc3C2=O)C1=O (configuration not stated), the Activity was 71.5%. With CN1CCN(NC(=S)SCN2C(=O)CCC(N3C(=O)c4ccccc4C3=O)C2=O)CC1 (configuration not stated) the Activity was 80.7%. Compound O=C1CCC(N2C(=O)c3ccccc3C2=O)C(=O)N1CSC(=S)NC1CCCCC1 (configuration not stated) has an Activity of 60.8%. O=C1CCC(N2C(=O)c3ccccc3C2=O)C(=O)N1CSC(=S)NCCN1CCCCC1 (configuration not stated) showed an Activity of 80.8%.

The compounds below were run on Ehrlich (assay: Cytotoxicity against mouse Ehrlich ascites carcinoma cells assessed as cell death at 10 uL after 24 hrs by trypan blue exclusion assay). Conditions: not given.
For CSCN1C(=O)CCC(N2C(=O)c3ccccc3C2=O)C1=O (configuration not stated), the Activity was 62.5%. With CN1CCN(NC(=S)SCN2C(=O)CCC(N3C(=O)c4ccccc4C3=O)C2=O)CC1 (configuration not stated) the Activity was 80.4%. O=C1CCC(N2C(=O)c3ccccc3C2=O)C(=O)N1CSC(=S)NC1CCCCC1 (configuration not stated) was tested, and the Activity was 20.6%. For O=C1CCC(N2C(=O)c3ccccc3C2=O)C(=O)N1CSC(=S)NCCN1CCCCC1 (configuration not stated), the Activity was 80.5%.

These compounds were tested on Ehrlich (assay: Antitumor activity against mouse Ehrlich ascites carcinoma cells implanted in Swiss albino mouse treated after 7 days post-tumor implantation at 1.25 mM/kg, sc for 5 days relative to control). Conditions: not given.
Type: functional
Outline: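 Female Swiss albino mice (n = 8 per group) received 0.2 mL EAC cells (2 × 10⁶ cells/mL) s.c. between the thighs of the lower limb. From day 7, compounds were given at 1.25 mM/kg s.c. daily for 5 consecutive days. […] control group received DMSO/H₂O. Mice were sacrificed and tumour volume change assessed on day 12 post-implantation.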
With CSCN1C(=O)CCC(N2C(=O)c3ccccc3C2=O)C1=O (configuration not stated) the “inhibition (INH)” value was 90.6%. In the case of CN1CCN(NC(=S)SCN2C(=O)CCC(N3C(=O)c4ccccc4C3=O)C2=O)CC1 (configuration not stated), the “inhibition (INH)” value was 98.9%. In the case of O=C1CCC(N2C(=O)c3ccccc3C2=O)C(=O)N1CSC(=S)NC1CCCCC1 (configuration not stated), the “inhibition (INH)” value was 92.7%. For O=C1CCC(N2C(=O)c3ccccc3C2=O)C(=O)N1CSC(=S)NCCN1CCCCC1 (configuration not stated), the “inhibition (INH)” value was 99.6%.

What follows are compounds tested on Mus musculus (assay: Increase in SOD activity per gram of tissue in mouse Ehrlich ascites carcinoma cells implanted in Swiss albino mouse treated after 7 days post-tumor implantation at 1.25 mM/kg, sc for 5 days). Conditions: not given.
Type: functional
Outline: as §1
In the case of CSCN1C(=O)CCC(N2C(=O)c3ccccc3C2=O)C1=O (configuration not stated), the Activity was 139.8 U. For CN1CCN(NC(=S)SCN2C(=O)CCC(N3C(=O)c4ccccc4C3=O)C2=O)CC1 (configuration not stated), the Activity was 162.2 U. Work on O=C1CCC(N2C(=O)c3ccccc3C2=O)C(=O)N1CSC(=S)NC1CCCCC1 (configuration not stated) yielded an Activity of 128.6 U. O=C1CCC(N2C(=O)c3ccccc3C2=O)C(=O)N1CSC(=S)NCCN1CCCCC1 (configuration not stated) showed an Activity of 145.8 U.

These compounds were tested on Mus musculus (assay: Toxicity in Swiss albino mouse bearing mouse Ehrlich ascites carcinoma cells assessed as hepatocyte necrosis treated after 7 days post-tumor implantation at 1.25 mM/kg, sc for 5 days by histopathological analysis). Conditions: in vivo, 1250 µM.
Type: organism-based
Outline: as §3
CSCN1C(=O)CCC(N2C(=O)c3ccccc3C2=O)C1=O (configuration not stated) was tested, and the Activity was “Non-toxic”. With CN1CCN(NC(=S)SCN2C(=O)CCC(N3C(=O)c4ccccc4C3=O)C2=O)CC1 (configuration not stated) the Activity was “Non-toxic”. With O=C1CCC(N2C(=O)c3ccccc3C2=O)C(=O)N1CSC(=S)NC1CCCCC1 (configuration not stated) the Activity was “Non-toxic”. With O=C1CCC(N2C(=O)c3ccccc3C2=O)C(=O)N1CSC(=S)NCCN1CCCCC1 (configuration not stated) the Activity was “Non-toxic”.

Each compound was assayed on Ehrlich (assay: Antitumor activity against mouse Ehrlich ascites carcinoma cells implanted in Swiss albino mouse assessed as tumor apoptotic index treated after 7 days post-tumor implantation at 1.25 mM/kg, sc for 5 days by histopathological analysis). Conditions: not given.
Type: functional
Outline: (§4)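 H&E-stained 5 µm paraffin sections of solid tumour. Mitotic cells counted in 10 random fields (at least 1000 tumour cells) at 400×. Apoptotic bodies counted in 10 random fields at the same magnification. MI and AI given as percentage of total intact tumour cells.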
CSCN1C(=O)CCC(N2C(=O)c3ccccc3C2=O)C1=O (configuration not stated) gave an Activity of 0.002. In the case of CN1CCN(NC(=S)SCN2C(=O)CCC(N3C(=O)c4ccccc4C3=O)C2=O)CC1 (configuration not stated), the Activity was 0.005. O=C1CCC(N2C(=O)c3ccccc3C2=O)C(=O)N1CSC(=S)NC1CCCCC1 (configuration not stated) was tested, and the Activity was 0.002. O=C1CCC(N2C(=O)c3ccccc3C2=O)C(=O)N1CSC(=S)NCCN1CCCCC1 (configuration not stated) gave an Activity of 0.004.

What follows are compounds tested on Ehrlich (assay: Antitumor activity against mouse Ehrlich ascites carcinoma cells implanted in Swiss albino mouse assessed as tumor mitotic index treated after 7 days post-tumor implantation at 1.25 mM/kg, sc for 5 days by histopathological analysis). Conditions: not given.
Type: functional
Outline: as §4
With CSCN1C(=O)CCC(N2C(=O)c3ccccc3C2=O)C1=O (configuration not stated) the Activity was 0.004. CN1CCN(NC(=S)SCN2C(=O)CCC(N3C(=O)c4ccccc4C3=O)C2=O)CC1 (configuration not stated) showed an Activity of 0.002. Compound O=C1CCC(N2C(=O)c3ccccc3C2=O)C(=O)N1CSC(=S)NC1CCCCC1 (configuration not stated) has an Activity of 0.005. Work on O=C1CCC(N2C(=O)c3ccccc3C2=O)C(=O)N1CSC(=S)NCCN1CCCCC1 (configuration not stated) yielded an Activity of 0.004.

Each compound was assayed on Mus musculus (assay: Toxicity in Swiss albino mouse bearing mouse Ehrlich ascites carcinoma cells assessed as multifocal degeneration of hepatocytes treated after 7 days post-tumor implantation at 1.25 mM/kg, sc for 5 days by histopathological analysis). Conditions: in vivo, 1250 µM.
Type: organism-based
Outline: as §3
O=C1CCC(N2C(=O)c3ccccc3C2=O)C(=O)N1CSC(=S)NCCN1CCCCC1 (configuration not stated) was tested, and the Activity was “Active”.

Each compound was assayed on Mus musculus (assay: Toxicity in Swiss albino mouse bearing mouse Ehrlich ascites carcinoma cells assessed as hepatocyte degeneration treated after 7 days post-tumor implantation at 1.25 mM/kg, sc for 5 days by histopathological analysis). Conditions: in vivo, 1250 µM.
Type: organism-based
Outline: as §3
With CSCN1C(=O)CCC(N2C(=O)c3ccccc3C2=O)C1=O (configuration not stated) the Activity was “Non-toxic”.

Each compound was assayed on Ehrlich (assay: Antitumor activity against mouse Ehrlich ascites carcinoma cells implanted in Swiss albino mouse assessed as tumor necrosis treated after 7 days post-tumor implantation at 1.25 mM/kg, sc for 5 days by histopathological analysis relative to control). Conditions: not given.
Type: functional
Outline: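 Necrosis scored on H&E-stained 5 µm paraffin sections of excised solid tumour. Severity and percentage necrosis were graded, and an H score was calculated.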
CSCN1C(=O)CCC(N2C(=O)c3ccccc3C2=O)C1=O (configuration not stated) showed an Activity of 49%. Work on CN1CCN(NC(=S)SCN2C(=O)CCC(N3C(=O)c4ccccc4C3=O)C2=O)CC1 (configuration not stated) yielded an Activity of 61%. O=C1CCC(N2C(=O)c3ccccc3C2=O)C(=O)N1CSC(=S)NC1CCCCC1 (configuration not stated) showed an Activity of 41%. O=C1CCC(N2C(=O)c3ccccc3C2=O)C(=O)N1CSC(=S)NCCN1CCCCC1 (configuration not stated) gave an Activity of 100%.

— ChEMBL document CHEMBL1151683, “Design, synthesis and antitumor evaluation of novel thalidomide dithiocarbamate and dithioate analogs against Ehrlich ascites carcinoma-induced solid tumor in Swiss albino mice” (Bioorg Med Chem, 2008)
